# Rows were chosen to be rich in hits. Some 3.7% of all compounds tested hit in one or more screens of this group.
# Kir21 inh = blocks the mouse Kir2.1 inward-rectifier potassium channel; P35561; HEK293-Kir2.1, FluxOR thallium flux fluorescence; stronger effect = lower value; B-score at 10 µM; 310,000 tested, 0.85% active; AID 1672;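 active means fluorescence ratio B-score at or below minus 3 SD of library scores, with starting-brightness B-score within 2 SD, cut at about -4.2 in these data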;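 further: channel flux triggered by added potassium and thallium sulfate stimulus; B-score of peak minus minimum fluorescence over baseline after thallium stimulus; more negative B-score means stronger Kir2.1 block with less thallium influx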
# KCNQ1 block = inhibitors of human KCNQ1 potassium channel. P51787. CHO-K1 KCNQ1, FluxOR thallium flux fluorescence; stronger effect = higher value. B-score at 10 µM. 310,000 tested, 1.3% active. AID 2642;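 active means compounds whose thallium flux B-score, printed positive for inhibition, exceeds three library SD while starting fluorescence stays within three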;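 further: channel opened by potassium depolarization with thallium stimulus after 20 min compound exposure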
# hERG protect = shields human hERG channel from block by proarrhythmic agents. AID 1511. 310,000 tested, 0.51% active. Q12809. CHO-hERG, FluxOR thallium flux, dofetilide IC70 present. activation (rescue from dofetilide block), less the hit threshold, % at 10 µM;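 active means activation above the mean of controls blocked by dofetilide plus 5 SD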;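 further: thallium influx through hERG after potassium depolarization seen as dye fluorescence rise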
# KCNK3 block = human KCNK3 channel inhibition, primary screen | O14649 | 340,000 tested, 0.84% active | AID 602410 | B-score at 10 µM | CHO-KCNK3 thallium flux, FluxOR fluorescence; stronger effect = lower value;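 active means B-score under library mean minus 4 SD, starting fluorescence ratio at most library mean plus 5 SD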;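 further: more negative B-score means stronger inhibition of thallium flux through KCNK3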
# KCNQ1 act = potentiators or activators of human KCNQ1 potassium channel | B-score at 10 µM | CHO-K1 KCNQ1, thallium flux FluxOR fluorescence; stronger effect = higher value | 310,000 tested, 0.35% active;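 active means fluorescence ratio B-score, a plate-corrected score, at least three library SD, with initial intensity B-score within 5 SD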
#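 Material: CHO-K1 cells stably expressing KCNQ1. Medium: assay buffer for compound exposure, DMSO matched across wells. Reagent: K+/Tl+ depolarizing stimulus. Compound dosing: single-concentration screen. Times: 37 °C overnight plating, 90-min dark dye load, 20-min compound pretreatment. Technique: FluxOR Tl+ flux fluorescence.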
# KCNK9 block = blocks the human KCNK9 two-pore domain potassium channel | B-score at 10 µM | 310,000 tested, 1.2% active | AID 488922 | HEK293 KCNK9, FluxOR thallium flux fluorescence; stronger effect = lower value;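 active means ratio B-score over 3 SD below the library mean, with starting fluorescence within 5 SD of its mean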;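 further: negative B-score means less thallium flux so channel inhibition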
# Target sequence (Q9NPC2 whole entry, looked up, the tested form may be a part): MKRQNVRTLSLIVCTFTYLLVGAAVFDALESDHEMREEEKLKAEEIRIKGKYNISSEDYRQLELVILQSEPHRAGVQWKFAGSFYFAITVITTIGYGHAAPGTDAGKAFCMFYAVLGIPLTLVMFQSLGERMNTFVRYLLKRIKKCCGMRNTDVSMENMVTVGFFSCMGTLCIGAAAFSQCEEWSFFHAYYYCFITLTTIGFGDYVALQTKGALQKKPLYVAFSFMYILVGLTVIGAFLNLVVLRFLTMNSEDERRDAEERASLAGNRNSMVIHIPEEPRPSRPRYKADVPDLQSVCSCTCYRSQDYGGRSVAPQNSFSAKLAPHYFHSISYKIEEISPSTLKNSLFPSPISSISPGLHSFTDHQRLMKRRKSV
# KCNK9 inh conf = confirmation of human KCNK9 potassium channel inhibitors. shares compounds with KCNK9 block. HEK293 KCNK9 cells, FluxOR thallium flux fluorescence. inhibition, % at 10 µM. 4,900 tested, 43% active;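 active means thallium signal inhibited by more than 5 SD of the compound-free buffer control wells, on both duplicate plates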;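 further: 0% = assay buffer control wells without compound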
# Kir2-1 spec = tests whether KCNK9 modulators also affect mouse Kir2.1; 4,900 tested, 4% active; inhibition, % at 10 µM; Kir2.1 cells, FluxOR thallium flux fluorescence; shares compounds with KCNK9 block;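 active means thallium signal drop more than 5 SD beyond the mean of the no-compound control wells, seen in both duplicate plates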;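 further: signal is fluorescence rise after thallium addition divided by baseline fluorescence; plate controls were assay buffer only for no effect and full block by chlorpromazine control for full effect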
# HEK293 Tl ctr = non-induced cell nonspecific activity of KCNK9 modulators | shares compounds with KCNK9 block | non-induced KCNK9-HEK293, FluxOR thallium flux | inhibition, % at 10 µM | 4,900 tested, 40% active | AID 492997;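 active means thallium signal drop beyond 5 SD of the untreated control mean, on both duplicate plates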;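 further: plate controls were buffer only IC0 wells for no effect and SID17386958 at its maximal inhibitory level for full effect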
# * marks the source's active call; other numbers are inactive results; i = inactive; . = not tested or not shown.
SMILES,Kir21 inh,KCNQ1 block,hERG protect,KCNK3 block,KCNQ1 act,KCNK9 block,KCNK9 inh conf,Kir2-1 spec,HEK293 Tl ctr
CSc1ccccc1OCc1cc(C(=O)N2CCc3sccc3C2)no1,-0.85,i,-7,i,i,i,i,i,i
Cn1nc(-c2ccccc2F)c2cc(C(=O)Nc3ccc4c(c3)OCCO4)sc21,-0.55,i,-13,i,i,-12*,49%*,i,i
CCC(=O)N(CCC(c1ccco1)C(C)C)Cc1ccccc1 (stereo not drawn),-6.1*,i,-16,i,i,-11*,i,i,34%*
CCn1c(SCc2ccccc2Cl)nc2nc3c(cc2c1=O)CCCC3,1,i,-12,i,i,i,i,i,i
Cc1c(NC(=S)N/C(=N/S(=O)(=O)c2ccc(Cl)cc2)c2ccccc2)c(=O)n(-c2ccccc2)n1C,-2.7,i,-12,i,i,i,.,.,.
COc1cc(CNC(=O)C2CCCN2S(=O)(=O)c2ccccc2)cc(OC)c1OC (stereo not drawn),0.3,i,-10,i,i,i,.,.,.
CC1=NN(c2ccc(Cl)cc2)C(=O)C1C(c1cccc(O)c1)c1c(C)[nH]n(-c2ccc(Cl)cc2)c1=O (stereo not drawn),-0.77,i,-3,i,i,i,i,i,i
c1ccc(C[n+]2c(-c3ccccc3)csc2Nc2ccccc2)cc1,-0.94,i,-4,i,i,-8.7*,35%*,i,32%*
Cc1c2n(c3ccccc13)CCN(C)C2,-0.6,i,-5,i,i,i,.,.,.
COc1ccc(CCn2c(C)nc3ccccc3c2=O)cc1OC,-1.5,i,-19,i,i,i,.,.,.
Cc1cc(C)nc(N/N=C/c2ccccc2OCc2ccc([N+](=O)[O-])cc2)n1,0.17,i,-8,i,i,-15*,51%*,i,28%*
CCOC(=O)c1c(NC(=O)CSc2nnc(-c3ccccc3)o2)sc(C(C)=O)c1C,-0.02,i,-8,i,i,i,.,.,.
CCOC(=O)N1CCN(C(=O)CN(C)S(=O)(=O)c2ccc(Cl)cc2)CC1,0.08,i,-4,i,i,i,.,.,.
Cc1ccc(OC(C)C(=O)N2CCc3ccccc32)cc1 (stereo not drawn),0.56,i,-4,i,i,i,.,.,.
COC(=O)C(=C/C(C)=C/c1cccnc1)C(=O)OC,-0.13,i,-7,i,i,i,.,.,.
CCCc1nn2c(=O)cc(CSCC(=O)Nc3cccc(OC)c3)nc2s1,-1.2,i,-7,i,i,i,.,.,.
c1cnc(SCCOc2cccc3ccccc23)nc1,0.17,i,-3,i,i,-9.9*,48%*,i,38%*
Cc1nn(-c2ccccc2)c(N2CCCC2)c1/C=N/NC(=S)Nc1cc(C(F)(F)F)ccc1Cl,1.6,i,-11,i,i,i,.,.,.
NC(=O)CC(NC(=O)Cc1ccc(Br)cc1)c1ccc(N2CCc3ccccc3C2)c([N+](=O)[O-])c1 (stereo not drawn),0.12,i,-3,i,i,i,.,.,.
COC(=O)c1sc(-c2ccc(C(C)(C)C)cc2)cc1NC(=O)CSCC(=O)O,0.82,i,-8,i,i,i,i,i,i
Cc1c(N=N/C(C(=O)Nc2ccccc2)=C(/O)c2ccccc2)c(=O)n(-c2ccccc2)n1C,-0.95,9*,-18,i,i,-9.1*,i,i,46%*
O=[N+]([O-])c1ccc(N/N=C\c2ccccc2OCc2ccccc2)cc1,0,i,-5,i,i,i,.,.,.
CC1CCN(c2ccccc2NC(=O)c2cc([N+](=O)[O-])ccc2N2CCOCC2)CC1,1.3,8*,-13,i,i,-9.8*,30%*,i,30%*
COc1ccc2[nH]c3c(=O)n(CCCCC(=O)NCCC(C)C)c(=S)[nH]c3c2c1,1,i,-4,i,i,i,.,.,.
COc1cc(Cl)c(C)cc1NC(=O)CSc1ccc(C)cc1,-0.04,i,-4,i,i,i,.,.,.
SMILES,Kir21 inh,KCNQ1 block,hERG protect,KCNK3 block,KCNQ1 act,KCNK9 block,KCNK9 inh conf,Kir2-1 spec,HEK293 Tl ctr
Cc1cccc(N=Nc2c(C)nn(-c3ccccc3)c2N)c1C,0.69,i,-5,i,i,-9.3*,34%*,i,i
COc1ccc(OC)c(C2=NOC(C(=O)NCc3cccnc3)C2)c1 (stereo not drawn),-1.1,i,0,i,i,i,.,.,.
CC1CN(c2oc(COc3ccc(Cl)cc3Cl)nc2C#N)CC(C)O1 (stereo not drawn),-0.91,i,-1,i,i,i,i,i,i
CC(=O)c1ccc(NC(=O)C(C)N(C)CC(=O)Nc2ccc(Cl)cc2)cc1 (stereo not drawn),-0.26,i,-3,i,i,i,.,.,.
CN(CCC1CCCCO1)C(=O)c1cc(COc2ccc(F)cc2F)on1 (stereo not drawn),-0.39,i,-11,i,i,i,.,.,.
Cc1cc(=O)oc2cc(OCC(=O)Nc3ccccc3C(=O)O)ccc12,-0.91,i,-6,i,i,i,.,.,.
CSC1SCC2C(=O)N(C)C(C(C)C)C(=O)OCC(NC(=O)c3cnc4ccccc4n3)C(=O)NC(C)C(=O)N(C)C1C(=O)N(C)C(C(C)C)C(=O)OCC(NC(=O)c1cnc3ccccc3n1)C(=O)NC(C)C(=O)N2C (stereo not drawn),.,.,.,i,.,.,.,.,.
CN(C)S(=O)(=O)c1cccc(NC(=O)CCc2c[nH]c3ccccc23)c1,-0.87,i,-1,i,i,i,.,.,.
COc1ccc(-n2nc3c(c2NC(=O)c2ccc(S(=O)(=O)N4CCOCC4)cc2)CS(=O)(=O)C3)cc1,-0.83,i,-13,i,i,i,.,.,.
O=C(NCCN1CCOCC1)c1ccc2c(c1)N(Cc1cccc(F)c1)C(=O)c1ccccc1S2,0.56,i,-16,i,i,i,.,.,.
C=CCSc1nc(N)c(C(=O)Nc2ccccc2)cc1C#N,0.29,i,-8,i,i,i,.,.,.
O=[N+]([O-])c1cccc(COc2ccccc2CN2CCOCC2)c1,.,.,.,i,.,.,.,.,.
O=C(Nc1cccc(C(F)(F)F)c1)C1(c2ccccc2)CC1,1.7,i,-11,i,i,-12*,53%*,i,37%*
CCOC(=O)C1=C(CSc2nc(C)cc(C)c2C#N)OC(N)=C(C#N)C1c1ccccc1 (stereo not drawn),1.6,i,-16,i,i,-14*,56%*,i,48%*
